According to ChEMBL document CHEMBL4840303, “Design, synthesis, biological evaluation and pharmacophore model analysis of novel tetrahydropyrrolo[3,4-c]pyrazol derivatives as potential TRKs inhibitors” (Eur J Med Chem, 2021):

Legend:
[1] = biological target: Fibroblast growth factor receptor 1 (Homo sapiens) (UniProt P11362); experiment: Inhibition of recombinant His-tagged human FGFR1 expressed in baculovirus expression system at 1 uM measured by select screen assay relative to control
Procedure, shortened: (§1)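 Single-concentration profiling at 1.0 µM in a 28-kinase SelectScreen panel; percent inhibition reported.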

[2] = biological target: BDNF/NT-3 growth factors receptor (Homo sapiens, UniProt Q16620); experiment: Inhibition of N-terminal GST-tagged human TRKB (456 to 822 residues) expressed in baculovirus infected Sf21 cells using TK as substrate in presence of ATP measured after 40 mins by HTRF assay
[3] = biological target: NT-3 growth factor receptor (Homo sapiens, UniProt Q16288); experiment: Inhibition of N-terminal GST-tagged human TRKC (456 to 825 residues) expressed in Sf21 using TK as substrate in presence of ATP measured after 40 mins by HTRF assay
KM12 [4] = experiment: Induction of apoptosis in human KM12 cells assessed as necrotic cells at 62.5 nM measured after 48 hrs by AnnexinV-FITC/PI staining based flowcytometry assay relative to control; type: functional
Procedure, shortened: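 10^5 cells in Annexin V binding buffer stained with FITC-Annexin V and PI for 10 min at room temperature in the dark, diluted with PBS and analysed by flow cytometry (FITC 494/518 nm, PI 535/617 nm).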

KM12 [5] = experiment: Induction of apoptosis in human KM12 cells assessed as late apoptotic cells at 1000 nM measured after 48 hrs by AnnexinV-FITC/PI staining based flowcytometry assay relative to control; type: functional
Procedure, shortened: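 They were detached with trypsin, washed twice in PBS, and 10^5 cells were suspended in Annexin V binding buffer. Cells were stained with FITC-Annexin V and PI for 10 min at room temperature in the dark, diluted with PBS and analysed by flow cytometry.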

KM12 [6] = experiment: Cell cycle arrest in human KM12 cells assessed as accumulation of cells at S phase at 62.5 nM measured after 48 hrs by AnnexinV-FITC/PI staining based flowcytometry method relative to control; type: functional
KM12 [7] = experiment: Cell cycle arrest in human KM12 cells assessed as accumulation of cells at greater G1 phase at 62.5 nM measured after 48 hrs by AnnexinV-FITC/PI staining based flowcytometry method relative to control; type: functional
KM12 [8] = experiment: Cell cycle arrest in human KM12 cells assessed as accumulation of cells at G1 phase at 125 nM measured after 48 hrs by AnnexinV-FITC/PI staining based flowcytometry method relative to control; type: functional
KM12 [9] = experiment: Cell cycle arrest in human KM12 cells assessed as accumulation of cells at less G1 phase at 125 nM measured after 48 hrs by AnnexinV-FITC/PI staining based flowcytometry method relative to control; type: functional
KM12 [10] = experiment: Cell cycle arrest in human KM12 cells assessed as accumulation of cells at S phase at 250 nM measured after 48 hrs by AnnexinV-FITC/PI staining based flowcytometry method relative to control; type: functional
KM12 [11] = experiment: Cell cycle arrest in human KM12 cells assessed as accumulation of cells at S phase at 500 nM measured after 48 hrs by AnnexinV-FITC/PI staining based flowcytometry method relative to control; type: functional
KM12 [12] = experiment: Cell cycle arrest in human KM12 cells assessed as accumulation of cells at G2 phase at 1000 nM measured after 48 hrs by AnnexinV-FITC/PI staining based flowcytometry method relative to control; type: functional
KM12 [13] = experiment: Cell cycle arrest in human KM12 cells assessed as accumulation of cells at greater G1 phase at 1000 nM measured after 48 hrs by AnnexinV-FITC/PI staining based flowcytometry method relative to control; type: functional
[14] = biological target: ALK tyrosine kinase receptor (Homo sapiens) (UniProt Q9UM73); experiment: Inhibition of recombinant GST-tagged human ALK expressed in baculovirus expression system at 1 uM measured by select screen assay relative to control; procedure, shortened: as §1
[15] = biological target: Maternal embryonic leucine zipper kinase (Homo sapiens) (UniProt Q14680); experiment: Inhibition of recombinant GST-tagged human MELK expressed in baculovirus expression system at 1 uM measured by select screen assay relative to control; procedure, shortened: as §1
[16] = biological target: Aurora kinase A (Homo sapiens) (UniProt O14965); experiment: Inhibition of recombinant His-tagged full length human Aurora A expressed in baculovirus expression system at 1 uM measured by select screen assay relative to control; procedure, shortened: as §1
[17] = biological target: Hepatocyte growth factor receptor (Homo sapiens) (UniProt P08581); experiment: Inhibition of recombinant His-tagged human MET expressed in baculovirus expression system at 1 uM measured by select screen assay relative to control; procedure, shortened: as §1
[18] = biological target: Mitogen-activated protein kinase 3 (Homo sapiens) (UniProt P27361); experiment: Inhibition of recombinant GST-tagged full length human ERK1 expressed in Escherichia coli expression system at 1 uM measured by select screen assay relative to control; procedure, shortened: as §1
[19] = biological target: Serine/threonine-protein kinase pim-1 (Homo sapiens) (UniProt P11309); experiment: Inhibition of recombinant His-tagged full length human PIM1 expressed in baculovirus expression system at 1 uM measured by select screen assay relative to control; procedure, shortened: as §1
[20] = Stability in human plasma assessed as compound remaining incubated for 120 mins by LC-MS/MS analysis; type: ADME, cell-free; details: read-out: Stability
Procedure, shortened: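 Pooled frozen human plasma thawed at 37 °C, centrifuged to remove clots, pH adjusted to 7.4 if required. Spiked to 2 µM final (from 100 µM dosing solution), in duplicate, incubated at 37 °C in a water bath. Sampled at 0, 10, 30, 60 and 120 min, quenched with acetonitrile stop solution containing internal standards, centrifuged, and supernatant analysed by LC-MS/MS for percent remaining.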

CYP2C19 = CYP2C19 (Homo sapiens, UniProt P33261); experiment: Inhibition of CYP2C19 in human liver microsomes at 10 uM preincubated for 10 mins followed by addition of NADPH and measured after 15 mins by LC-MS/MS analysis; type: ADME; details: time 25 min
Procedure, shortened: (§2)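 Pooled human liver microsomes (0.253 mg/mL) with test compound at 10 µM and probe substrates: phenacetin (CYP1A2), diclofenac (CYP2C9), S-mephenytoin (CYP2C19), dextromethorphan (CYP2D6), midazolam (CYP3A4). 10 min preincubation at 37 °C, NADPH-regenerating system added, 15 min at 37 °C. Stopped with cold acetonitrile containing tolbutamide/labetalol internal standards, centrifuged, supernatant read by LC-MS/MS; % inhibition.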

CYP2D6 = CYP2D6 (Homo sapiens, UniProt P10635); experiment: Inhibition of CYP2D6 in human liver microsomes at 10 uM preincubated for 10 mins followed by addition of NADPH and measured after 15 mins by LC-MS/MS analysis; type: ADME; details: time 25 min; procedure, shortened: as §2
[21] = AUC (0 to infinity) in Sprague dawley rat at 3 mg/kg, po; type: ADME, organism-based; set-up: time infinity, route oral, dose 3 mg/kg; details: in vivo
Procedure, shortened: (§3)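 Blood was collected into heparin tubes at specified time points and centrifuged at once (4 °C, 4000 rpm, 20 min). Plasma levels were quantified by LC-MS/MS. Parameters came from noncompartmental analysis.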

[22] = AUC (0 to infinity) in Sprague dawley rat at 1 mg/kg, iv; type: ADME, organism-based; set-up: time infinity, route intravenous, dose 1 mg/kg; details: in vivo; procedure, shortened: as §3
[23] = Volume of distribution at steady state in Sprague dawley rat at 1 mg/kg, iv; type: ADME, organism-based; details: in vivo, read-out: Vdss
Procedure, shortened: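 Single intravenous dose of 1 mg/kg to SD rats (n = 3 per group). Blood collected into heparinised tubes at specified times, centrifuged at 4 °C, and quantified by LC-MS/MS. Steady-state volume of distribution obtained by noncompartmental analysis.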

Sequence of CYP2D6 (P10635 whole entry): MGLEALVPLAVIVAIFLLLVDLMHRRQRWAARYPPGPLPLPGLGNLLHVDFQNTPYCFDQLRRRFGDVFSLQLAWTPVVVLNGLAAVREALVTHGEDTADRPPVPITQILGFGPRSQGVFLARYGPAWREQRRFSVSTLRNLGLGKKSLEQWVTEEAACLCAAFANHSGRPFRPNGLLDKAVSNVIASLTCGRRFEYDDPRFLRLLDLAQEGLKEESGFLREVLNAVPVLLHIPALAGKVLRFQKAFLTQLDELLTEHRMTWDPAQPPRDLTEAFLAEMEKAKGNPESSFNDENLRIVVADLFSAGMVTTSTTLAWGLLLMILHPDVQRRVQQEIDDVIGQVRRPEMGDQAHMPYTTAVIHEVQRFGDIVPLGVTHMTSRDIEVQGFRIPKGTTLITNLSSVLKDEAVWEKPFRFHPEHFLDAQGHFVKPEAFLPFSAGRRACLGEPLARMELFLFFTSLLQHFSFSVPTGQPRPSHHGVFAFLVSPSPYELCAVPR
Sequence of Hepatocyte growth factor receptor (Homo sapiens) (P08581 whole entry): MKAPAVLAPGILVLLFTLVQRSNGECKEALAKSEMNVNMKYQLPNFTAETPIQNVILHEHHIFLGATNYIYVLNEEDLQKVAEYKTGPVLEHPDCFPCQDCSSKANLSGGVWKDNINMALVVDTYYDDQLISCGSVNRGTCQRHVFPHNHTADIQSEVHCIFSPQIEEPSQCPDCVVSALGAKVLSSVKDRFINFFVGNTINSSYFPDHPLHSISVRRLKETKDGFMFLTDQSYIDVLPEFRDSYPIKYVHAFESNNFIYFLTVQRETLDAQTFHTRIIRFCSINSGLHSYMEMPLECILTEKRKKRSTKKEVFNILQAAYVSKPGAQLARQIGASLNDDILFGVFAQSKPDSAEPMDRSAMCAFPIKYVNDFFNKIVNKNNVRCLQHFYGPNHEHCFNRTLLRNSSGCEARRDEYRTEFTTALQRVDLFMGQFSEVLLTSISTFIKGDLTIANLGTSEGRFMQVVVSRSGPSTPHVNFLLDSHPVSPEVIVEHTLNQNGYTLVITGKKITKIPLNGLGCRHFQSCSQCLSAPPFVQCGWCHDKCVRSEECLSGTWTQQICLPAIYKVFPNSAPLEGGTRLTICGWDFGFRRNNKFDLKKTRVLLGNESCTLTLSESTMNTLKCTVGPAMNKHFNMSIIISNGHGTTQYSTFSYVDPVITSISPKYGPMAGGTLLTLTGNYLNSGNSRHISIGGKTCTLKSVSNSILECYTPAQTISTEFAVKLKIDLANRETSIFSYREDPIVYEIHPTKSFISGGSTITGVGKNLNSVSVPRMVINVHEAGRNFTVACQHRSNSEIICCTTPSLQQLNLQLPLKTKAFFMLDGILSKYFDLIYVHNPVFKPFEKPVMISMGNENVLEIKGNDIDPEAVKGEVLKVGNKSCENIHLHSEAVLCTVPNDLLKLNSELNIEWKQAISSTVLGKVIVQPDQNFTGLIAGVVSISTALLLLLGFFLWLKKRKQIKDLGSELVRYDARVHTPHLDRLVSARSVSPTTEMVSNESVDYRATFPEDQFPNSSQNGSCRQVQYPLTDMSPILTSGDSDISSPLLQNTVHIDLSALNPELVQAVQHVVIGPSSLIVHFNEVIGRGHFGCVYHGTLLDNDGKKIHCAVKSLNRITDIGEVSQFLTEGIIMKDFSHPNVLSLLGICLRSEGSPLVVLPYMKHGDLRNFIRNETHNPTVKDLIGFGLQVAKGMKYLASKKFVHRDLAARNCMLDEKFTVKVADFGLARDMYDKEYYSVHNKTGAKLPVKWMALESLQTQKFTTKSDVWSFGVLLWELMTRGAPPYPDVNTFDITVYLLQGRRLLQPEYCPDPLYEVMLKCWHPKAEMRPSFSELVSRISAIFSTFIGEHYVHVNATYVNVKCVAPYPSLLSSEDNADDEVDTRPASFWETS
Sequence of Serine/threonine-protein kinase pim-1 (Homo sapiens) (P11309 whole entry, looked up): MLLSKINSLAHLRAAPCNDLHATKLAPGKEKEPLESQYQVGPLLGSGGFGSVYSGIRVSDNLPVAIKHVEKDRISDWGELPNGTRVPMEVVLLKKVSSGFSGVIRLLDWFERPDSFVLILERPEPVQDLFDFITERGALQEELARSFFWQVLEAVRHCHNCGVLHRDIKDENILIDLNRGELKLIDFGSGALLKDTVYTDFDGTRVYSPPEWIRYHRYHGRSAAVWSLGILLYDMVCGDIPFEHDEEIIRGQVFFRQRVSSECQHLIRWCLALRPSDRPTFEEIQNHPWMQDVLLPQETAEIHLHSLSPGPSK
Sequence of CYP2C19 (P33261 whole entry): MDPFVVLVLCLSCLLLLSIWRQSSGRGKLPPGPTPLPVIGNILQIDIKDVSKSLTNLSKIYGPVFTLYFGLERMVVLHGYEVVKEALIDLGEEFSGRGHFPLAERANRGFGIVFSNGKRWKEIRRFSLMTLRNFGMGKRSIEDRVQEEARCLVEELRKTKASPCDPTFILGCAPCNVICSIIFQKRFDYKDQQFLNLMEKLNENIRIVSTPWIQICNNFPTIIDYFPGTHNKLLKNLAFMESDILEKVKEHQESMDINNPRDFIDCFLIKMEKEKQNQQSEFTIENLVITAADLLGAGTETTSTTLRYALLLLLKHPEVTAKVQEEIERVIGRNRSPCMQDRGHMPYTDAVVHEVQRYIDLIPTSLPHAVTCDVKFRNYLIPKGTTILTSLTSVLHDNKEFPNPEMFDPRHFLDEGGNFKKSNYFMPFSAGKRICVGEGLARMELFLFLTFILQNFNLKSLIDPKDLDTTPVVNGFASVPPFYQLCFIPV
Sequence of Mitogen-activated protein kinase 3 (Homo sapiens) (P27361 whole entry): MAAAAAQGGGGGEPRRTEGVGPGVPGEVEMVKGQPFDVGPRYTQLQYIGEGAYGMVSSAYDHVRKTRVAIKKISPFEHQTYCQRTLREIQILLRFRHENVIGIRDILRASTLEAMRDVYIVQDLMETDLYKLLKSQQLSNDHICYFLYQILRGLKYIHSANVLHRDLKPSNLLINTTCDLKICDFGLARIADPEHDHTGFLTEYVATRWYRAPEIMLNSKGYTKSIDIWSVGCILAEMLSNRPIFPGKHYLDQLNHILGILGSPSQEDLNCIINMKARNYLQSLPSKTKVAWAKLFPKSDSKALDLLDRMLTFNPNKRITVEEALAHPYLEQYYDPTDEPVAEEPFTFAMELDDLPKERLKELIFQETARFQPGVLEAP
Sequence of BDNF/NT-3 growth factors receptor (Q16620 whole entry, the tested form may be a part): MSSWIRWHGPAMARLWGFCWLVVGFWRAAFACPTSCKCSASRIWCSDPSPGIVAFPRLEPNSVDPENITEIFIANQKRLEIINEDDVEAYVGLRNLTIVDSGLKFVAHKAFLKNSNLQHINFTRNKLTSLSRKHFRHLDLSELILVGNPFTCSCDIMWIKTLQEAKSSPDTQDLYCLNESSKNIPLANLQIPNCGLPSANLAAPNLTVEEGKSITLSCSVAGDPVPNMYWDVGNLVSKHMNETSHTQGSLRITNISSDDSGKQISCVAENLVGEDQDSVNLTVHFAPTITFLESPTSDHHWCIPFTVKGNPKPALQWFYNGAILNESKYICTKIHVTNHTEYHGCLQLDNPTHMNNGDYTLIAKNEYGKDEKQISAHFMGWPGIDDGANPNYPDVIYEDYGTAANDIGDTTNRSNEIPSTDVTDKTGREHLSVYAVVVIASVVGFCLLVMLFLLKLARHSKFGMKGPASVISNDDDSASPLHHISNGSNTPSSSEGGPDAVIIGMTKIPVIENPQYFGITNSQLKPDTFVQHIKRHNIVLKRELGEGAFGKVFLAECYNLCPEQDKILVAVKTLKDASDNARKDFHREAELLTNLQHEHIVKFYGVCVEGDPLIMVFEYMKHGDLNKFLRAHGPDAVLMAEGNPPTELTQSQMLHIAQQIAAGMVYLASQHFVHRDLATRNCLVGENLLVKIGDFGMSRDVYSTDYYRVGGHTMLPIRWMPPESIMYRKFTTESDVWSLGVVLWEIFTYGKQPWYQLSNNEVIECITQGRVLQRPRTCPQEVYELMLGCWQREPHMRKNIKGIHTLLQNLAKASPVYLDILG
Sequence of Aurora kinase A (Homo sapiens) (O14965 whole entry): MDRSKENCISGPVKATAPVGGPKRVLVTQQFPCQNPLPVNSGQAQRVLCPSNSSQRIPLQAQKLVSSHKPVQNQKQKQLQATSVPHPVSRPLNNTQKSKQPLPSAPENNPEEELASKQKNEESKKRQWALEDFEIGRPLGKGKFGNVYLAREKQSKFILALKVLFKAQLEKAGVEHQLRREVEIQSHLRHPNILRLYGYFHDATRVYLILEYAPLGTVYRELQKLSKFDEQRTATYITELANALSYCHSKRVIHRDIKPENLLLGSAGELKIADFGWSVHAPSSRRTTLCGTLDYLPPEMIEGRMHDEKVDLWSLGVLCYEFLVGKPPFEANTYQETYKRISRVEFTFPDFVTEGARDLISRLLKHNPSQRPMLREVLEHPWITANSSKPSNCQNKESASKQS
Sequence of Maternal embryonic leucine zipper kinase (Homo sapiens) (Q14680 whole entry, looked up): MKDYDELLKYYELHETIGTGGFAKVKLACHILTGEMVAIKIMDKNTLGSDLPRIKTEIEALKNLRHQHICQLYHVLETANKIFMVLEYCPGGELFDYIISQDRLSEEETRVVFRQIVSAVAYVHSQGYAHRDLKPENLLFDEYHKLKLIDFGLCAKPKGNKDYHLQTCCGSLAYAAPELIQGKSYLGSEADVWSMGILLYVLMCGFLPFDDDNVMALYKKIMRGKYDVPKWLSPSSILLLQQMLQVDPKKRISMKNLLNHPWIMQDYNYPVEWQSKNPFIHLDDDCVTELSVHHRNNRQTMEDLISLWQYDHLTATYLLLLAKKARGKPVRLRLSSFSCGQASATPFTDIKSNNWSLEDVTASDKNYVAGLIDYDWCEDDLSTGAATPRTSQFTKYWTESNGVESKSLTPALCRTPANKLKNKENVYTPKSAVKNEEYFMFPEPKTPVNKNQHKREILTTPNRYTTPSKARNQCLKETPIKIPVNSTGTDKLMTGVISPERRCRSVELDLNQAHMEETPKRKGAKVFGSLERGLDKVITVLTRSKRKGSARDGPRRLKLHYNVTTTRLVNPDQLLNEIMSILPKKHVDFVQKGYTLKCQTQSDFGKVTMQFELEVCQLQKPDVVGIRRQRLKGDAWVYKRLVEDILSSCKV

CN1CCN(c2ccc(C(=O)Nc3n[nH]c4c3CN(Cc3cc(F)cc(F)c3)C4(C)C)cc2)CC1
inhibition [1]: 60% | IC50 [2]: 0.028 µM | IC50 [3]: 0.011 µM | Activity (KM12 [4]): 0.03% | Activity (KM12 [5]): 39.95% | Activity (KM12 [6]): 35.6% | Activity (KM12 [7]): 4.25% | Activity (KM12 [8]): 56.6% | Activity (KM12 [9]): 7.36% | Activity (KM12 [10]): 8.17% | Activity (KM12 [11]): 6.56% | Activity (KM12 [12]): 8.92% | Activity (KM12 [13]): 1.59% | inhibition [14]: 82% | inhibition [15]: 22% | inhibition [16]: 11% | inhibition [17]: 6% | inhibition [18]: 0% | inhibition [19]: 0% | remaining at 2 h [20]: 101% | inhibition at 0.25 h, 10 µM (CYP2C19): 11.5% | inhibition at 0.25 h, 10 µM (CYP2D6): 0% | AUC(0-inf) [21]: 2890 ng·h/mL | AUC(0-inf) [22]: 2080 ng·h/mL | Vd [23]: 0.892 L/kg
